Results on 8 molecules are retold here after ChEMBL document CHEMBL1156178, “Discovery of novel 6,6-heterocycles as transient receptor potential vanilloid (TRPV1) antagonists” (J Med Chem, 2010).

Series [1] concerns the target Transient receptor potential cation channel subfamily V member 1 (Homo sapiens, UniProt Q8NER1). Nature of the series: Antagonist activity at human recombinant TRPV1 expressed in HEK293 cells assessed as inhibition of capsaicin-induced calcium mobilization by FLIPR assay.
Series [2] can be described thus: Solubility in 0.1 N HCL after 4 hrs by HPLC/MS analysis. Type of series: physicochemical.
The nature of series [3]: Oral bioavailability in rat at 10 mg/kg. Type of series: ADME, organism-based. The note with it: in vivo.
Series [4] is described as follows: Tmax in rat at […], iv and 10 mg/kg, po. It counts as ADME, organism-based. As to conditions: in vivo.
A short description of series [5]: Half life in rat at […], iv and 10 mg/kg, po. Type of series: ADME, organism-based. As to conditions: in vivo.
Series [6] can be described thus: Clearance in rat at […], iv and 10 mg/kg, po. Type of series: ADME, organism-based. As to conditions: in vivo.
Series [7] is described as follows: Metabolic stability in rat liver microsomes assessed as compound remaining at 1 uM after 10 mins by LCMS analysis. It counts as ADME, Microsome. The note with it: read-out: Activity. A digest of the protocol:
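Compound (1 μM) incubated at 37 °C with 0.5 mg/mL male pooled rat liver microsomes; NADPH added to start the reaction. Aliquots were taken at 0 and 10 min and quenched into ice-cold acetonitrile with internal standard, then centrifuged. Parent was monitored as the M+1 ion by ESI-LCMS in selected-ion mode. Percent remaining was taken as the 10 min/0 min signal ratio, corrected by internal-standard recovery.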

Series [8] in a line: Volume of distribution in rat at […], iv and 10 mg/kg, po. Type of series: ADME, organism-based. The note with it: in vivo.
For series [9], the system named is Rattus norvegicus. Nature of the series: Clearance in rat at […] iv dose. It counts as ADME, organism-based. On the set-up: dose 1.5 mg/kg, route intravenous. As to conditions: in vivo.
The species named for series [10] is Rattus norvegicus. Nature of the series: Analgesic activity against carrageenan-induced thermal hyperalgesia in rat. It counts as functional. The note with it: read-out: MED.

Each structure is given as a SMILES string. Values after ≈ are worked out from the molar mass of the structure shown.

Sequence of Transient receptor potential cation channel subfamily V member 1 (Q8NER1 whole entry): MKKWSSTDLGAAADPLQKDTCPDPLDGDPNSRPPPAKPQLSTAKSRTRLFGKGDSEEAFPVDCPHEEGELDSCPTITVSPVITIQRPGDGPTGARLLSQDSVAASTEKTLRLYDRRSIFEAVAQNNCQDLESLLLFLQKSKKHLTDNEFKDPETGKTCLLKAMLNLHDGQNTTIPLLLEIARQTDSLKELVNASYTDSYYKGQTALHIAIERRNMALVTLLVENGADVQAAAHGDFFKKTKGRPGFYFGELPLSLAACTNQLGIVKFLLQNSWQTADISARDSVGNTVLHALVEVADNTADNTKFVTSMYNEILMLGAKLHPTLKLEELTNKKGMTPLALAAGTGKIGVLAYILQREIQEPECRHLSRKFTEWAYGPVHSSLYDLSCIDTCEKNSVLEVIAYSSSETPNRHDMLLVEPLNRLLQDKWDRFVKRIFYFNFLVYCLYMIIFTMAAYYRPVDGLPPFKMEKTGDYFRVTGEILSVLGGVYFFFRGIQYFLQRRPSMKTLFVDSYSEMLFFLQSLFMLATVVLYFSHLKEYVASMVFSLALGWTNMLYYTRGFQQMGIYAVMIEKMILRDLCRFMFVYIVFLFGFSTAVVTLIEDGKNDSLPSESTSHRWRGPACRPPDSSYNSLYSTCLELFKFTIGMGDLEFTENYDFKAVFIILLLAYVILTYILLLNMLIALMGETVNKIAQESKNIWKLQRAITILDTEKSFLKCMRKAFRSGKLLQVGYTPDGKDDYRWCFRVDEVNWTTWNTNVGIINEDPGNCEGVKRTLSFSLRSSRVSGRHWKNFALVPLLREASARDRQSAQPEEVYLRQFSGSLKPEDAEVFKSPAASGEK

For the molecule `FC(F)(F)c1ccc(Nc2ccnc3cc(-c4ncccc4C(F)(F)F)cnc23)nc1`, in series [1], the 50% inhibitory concentration (IC50) worked out at 308 nM. Besides, the solubility at 4 h in [2] came to 38 µg/mL (≈ 87.3 µM).
In the case of `Cl.FC(F)(F)c1ccc(Nc2ncnc3cc(-c4ncccc4C(F)(F)F)ccc23)cn1`, the bioavailability in series [3] amounted to 65%. Further, the Tmax in [4] was 4.7 h. This molecule showed a half-life in series [5] of 4 h. The molecule also registered a solubility at 4 h in series [2] of 35 µg/mL. In [6], this molecule had a clearance of 22 mL/min/kg. Further, the remaining at 10 min, 1 µM in [7] is 100%. This molecule also had a Vd in series [8] of 5.5 L/kg.
As for `FC(F)(F)c1ccc(Nc2ncnc3cc(-c4ncccc4C(F)(F)F)ccc23)nc1`, the concentration in solution in series [2] (solubility at 4 h) came to 33 µg/mL (≈ 75.8 µM). The CL in the series on Rattus norvegicus [9] is given as 4.2 (ml/min)/kg. Besides, in [7], the remaining at 10 min, 1 µM was 91%.
For the molecule `FC(F)(F)c1ccc(Nc2cnnc3cc(-c4ncccc4C(F)(F)F)ccc23)nc1`, the IC50 in series [1] stood at 29 nM.
For the molecule `FC(F)(F)c1ccc(Nc2ncnc3nc(-c4ncccc4C(F)(F)F)cnc23)cc1`, the IC50 in series [1] was found to be 0.21 nM. The molecule also showed a solubility at 4 h in series [2] of 1 µg/mL (≈ 2.29 µM).
For `COCc1nc(Nc2ccc(C(F)(F)F)cc2)c2ccc(-c3ncccc3C(F)(F)F)cc2n1`, the minimal effective dose in the series filed under Rattus norvegicus [10] was 0.3 mg/kg.
For `FC(F)(F)c1ccc(Nc2ccnc3cc(-c4ncccc4C(F)(F)F)ccc23)nc1`, the IC50 in series [1] is 1.65 nM. Besides, the solubility at 4 h in series [2] came out at 34 µg/mL (≈ 78.3 µM).
Turning to `FC(F)(F)c1ccc(Nc2ncnc3cc(-c4ncccc4C(F)(F)F)cnc23)cc1`, the IC50 in series [1] amounted to 0.63 nM. This molecule had a solubility at 4 h in series [2] of 6 µg/mL (≈ 13.8 µM).
